From PubChem BioAssay
SENP1 FRET inh: blocks the human SENP1 SUMO protease catalytic domain | inhibition, % at 10 µM | recombinant SENP1 catalytic domain, CyPet-SUMO1-YPet FRET cleavage | Q9P0U3 | AID 624204 | 0.21% of 360,000 active;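 active means inhibition at least 30% at 10 µM, raw YFP signal under a set limit, fluorescence ratio 0.5 to 1.5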
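Material: hSENP1 catalytic domain, recombinant; medium: Tris pH 8 with BME, BSA, NP40 and catalase; compound: single concentration of 10 µM compound, 0.5% DMSO final; technique: FRET read of cyan and yellow fluorescence; timing: 50 min enzyme reaction, room temperature, light-protected; reagent: SFCypet-SUMO1-SFYpet substrate at 25 nM; control set: no-enzyme low, enzyme-DMSO high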
B2AR ag: agonists of human beta-2 adrenergic receptor inducing internalization | Am2.2-beta2AR cells, FAP receptor internalization, flow cytometry | response, % (no concentration beside the values) | 0.43% of 340,000 active | P07550;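 active means response above a set limit, near 3 SD of response in nonfluorescent compounds, cut at about 42% in these data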
GRK2 inh: blocks RNA aptamer binding to human GRK2. bead flow cytometry, FAM-aptamer displacement from GRK2. inhibition of aptamer binding, % at 10 µM. 0.59% of 330,000 active. AID 488847;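 active means inhibition of aptamer binding above 40%, roughly 3 SD of noise, on plates passing a quality check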;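 further: median bead fluorescence of bound FAM aptamer so fluorescent compounds give negative values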
NadD block: NadD (S. aureus) enzyme inhibition | purified NadD enzyme, colorimetric absorbance read-out | inhibition, % at 20 µM | 0.78% of 360,000 active; in the data active means inhibition above about 26%
ABHD5-PLIN5 inh: ABHD5-PLIN5 protein interaction inhibition. Q00G26+Q8WTS1. Split G. princeps luciferase complementation, luminescence, 4 h. inhibition, % at 4 µM. 0.78% of 360,000 active. AID 602281;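 active means inhibition above the mean inhibition across every tested compound plus 3 SD, cut at about 22% in these data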
Target sequence (Q00G26 whole entry, looked up): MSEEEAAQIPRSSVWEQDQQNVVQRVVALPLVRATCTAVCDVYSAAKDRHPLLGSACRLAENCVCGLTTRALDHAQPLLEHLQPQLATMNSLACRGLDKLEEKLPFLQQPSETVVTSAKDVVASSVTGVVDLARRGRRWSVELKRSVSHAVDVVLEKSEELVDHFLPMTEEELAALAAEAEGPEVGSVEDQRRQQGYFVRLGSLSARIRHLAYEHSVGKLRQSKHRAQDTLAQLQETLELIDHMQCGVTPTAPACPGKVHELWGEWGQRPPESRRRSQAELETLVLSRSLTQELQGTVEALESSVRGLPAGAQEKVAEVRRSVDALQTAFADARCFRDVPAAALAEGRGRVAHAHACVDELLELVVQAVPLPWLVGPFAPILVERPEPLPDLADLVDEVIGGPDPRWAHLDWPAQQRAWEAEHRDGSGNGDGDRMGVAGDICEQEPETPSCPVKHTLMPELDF
Target sequence (Q8WTS1 whole entry, looked up): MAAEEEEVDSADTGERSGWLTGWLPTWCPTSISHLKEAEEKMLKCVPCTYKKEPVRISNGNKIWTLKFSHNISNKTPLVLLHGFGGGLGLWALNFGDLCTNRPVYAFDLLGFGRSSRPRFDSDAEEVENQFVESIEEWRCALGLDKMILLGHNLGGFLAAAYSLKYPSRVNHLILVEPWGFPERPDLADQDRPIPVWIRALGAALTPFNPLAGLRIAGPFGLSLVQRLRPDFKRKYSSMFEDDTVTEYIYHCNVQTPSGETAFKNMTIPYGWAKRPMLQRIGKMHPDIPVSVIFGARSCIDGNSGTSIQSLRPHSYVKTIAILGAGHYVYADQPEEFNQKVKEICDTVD
ABHD5 PLIN5 conf: ABHD5-PLIN5 interaction inhibition, confirmed; shares compounds with ABHD5-PLIN5 inh; biochemical ABHD5-PLIN5 interaction, luminescence; inhibition, % at 4 µM; 67% of 2,200 active; AID 651612; in the data active means inhibition above about 23%
HNF4 split-luc: active in HNF4 split-luciferase counter-screen for ABHD5-PLIN5 inhibitors. shares compounds with ABHD5-PLIN5 inh. HNF4 dimerization, luminescence, biochemical. inhibition, % at 4 µM. 77% of 2,200 active;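 active means mean inhibition across replicate wells exceeding the computed hit threshold, cut at about 13% in these data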;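 further: light from luciferase halves that rejoin when HNF4 fusion proteins dimerize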
Hits are given with their value; 0 = inactive; - = not tested or not shown. In the library only some 2.5% were active in any assay of this set; here they are far more common.

SMILES | SENP1 FRET inh | B2AR ag | GRK2 inh | NadD block | ABHD5-PLIN5 inh | ABHD5 PLIN5 conf | HNF4 split-luc
O=C(/C=C/c1c(F)cccc1Cl)c1ccc(F)cc1 | 0 | 0 | 0 | 0 | 31 | 95 | 91
O=C(O)[C@H](Cc1ccccc1)N1C(=O)c2c(Cl)c(Cl)c(Cl)c(Cl)c2C1=O | 0 | 0 | 0 | 0 | 71 | 0 | 0
CCC(=O)N=c1sc2cc([N+](=O)[O-])ccc2n1CCOC | 0 | 0 | 0 | 0 | 0 | - | -
CCCCCCCCOC(=O)c1cc([N+](=O)[O-])c(Sc2ncnc3nc[nH]c23)c([N+](=O)[O-])c1 | 0 | 99 | - | 0 | 28 | 99 | 90
CCc1ccc2c(c1)/C(=C/C(=O)c1cccs1)C(=O)N2 | 0 | 78 | 0 | 0 | 83 | 90 | 96
CCOc1ccc(NC(=O)COC(=O)C2COc3ccccc3O2)cc1 (stereo not drawn) | 0 | - | - | 0 | 0 | - | -
CCC(c1nnnn1Cc1ccco1)N(Cc1cc2cc(C)cc(C)c2[nH]c1=O)CC1CCCO1 (stereo not drawn) | 0 | 0 | 0 | 0 | 28 | 0 | 0
CC(=O)C(C(C)=O)C1(O)C(=O)c2ccccc2C1=O | 0 | 0 | 0 | 0 | 41 | 0 | 0
CCOc1cccc(=O)c2c(C)n(Cc3ccco3)c(C)c12 | 0 | 0 | 0 | 0 | 24.1 | 28.8 | 54.6
C(=C\c1ccccc1)/CN1CCN(C(c2nnnn2-c2ccc3c(c2)OCCO3)C2CC2)CC1 (stereo not drawn) | 0 | - | - | 0 | 0 | - | -
O=C(CCCNC(=O)c1ccc(Cl)cc1)Nc1ncccc1O | 0 | 0 | 0 | 0 | 0 | - | -
CCCN1C(=O)S/C(=C/c2ccc(N3CCOCC3)o2)C1=O | 0 | 0 | 0 | 0 | 82.7 | 32.0 | 93.0
Cc1ccnc(NC(=S)NC(=O)/C=C/c2ccco2)c1 | 0 | 0 | 0 | 0 | 23.5 | 0 | 0
Cc1cccn2c(=O)c3cc(C(=O)NCCc4ccccc4)c(=N)n(Cc4ccco4)c3nc12 | 0 | 0 | 0 | 0 | 25.5 | 0 | 17.0
Cc1ccc(NC(=O)NC(=O)COc2ccccc2C(N)=O)c(C)c1 | 0 | 0 | 0 | 0 | 0 | - | -
CSc1nsc(NN)n1 | 0 | - | - | 0 | 0 | - | -
C[C@H](CO)N1C[C@H](C)[C@@H](CN(C)Cc2ccc(Cl)c(Cl)c2)Oc2c(NS(=O)(=O)c3cn(C)cn3)cccc2C1=O | 0 | 0 | 0 | 0 | 0 | - | -
O=C(Nc1ccccc1Cl)c1cc(C2CCCN(S(=O)(=O)c3cccs3)C2)on1 (stereo not drawn) | 0 | - | - | 0 | 0 | - | -
CC(=O)N1c2ccccc2NC2=C(C(=O)CCC2)C1c1ccco1 (stereo not drawn) | 0 | 0 | 0 | 0 | 29.5 | 0 | 36.9
N#Cc1cn(Cc2cccc(Cl)c2)c2ccccc12 | 0 | 0 | 0 | 0 | 0 | - | -
COC(=O)[C@]1(Cc2ccccc2)N[C@H](CN(C)C(=O)Nc2ccc(C)cc2)[C@@H]2C(=O)N(C)C(=O)[C@@H]21 | 0 | 0 | 0 | 0 | 0 | - | -
CC1=NN(c2ccccc2)C(=O)/C1=C/C=C/c1ccccc1 | 0 | 0 | 0 | 0 | 25.4 | 98.5 | 90.4
CC(C)(C)C(=O)/C(=C/c1ccncc1)n1cncn1 | 0 | 0 | 0 | 0 | 29 | 51 | 48
O=C(c1cc2ccccc2o1)N(Cc1ccco1)Cc1cccs1 | 0 | 0 | 0 | 0 | 0 | - | -
O=c1[nH]c(/C=C\c2ccc(O)c(O)c2)nc(O)c1[N+](=O)[O-] | 0 | 0 | 0 | 0 | 0 | - | -
SMILES | SENP1 FRET inh | B2AR ag | GRK2 inh | NadD block | ABHD5-PLIN5 inh | ABHD5 PLIN5 conf | HNF4 split-luc
COc1ccc(CCNC(=O)/C=C/c2ccc3ccccc3n2)cc1OC | 0 | 0 | 0 | 0 | 25 | 32 | 18
Cc1cccn2c(=O)c3cc(C(=O)NCc4ccco4)c(=N)n(C(C)C)c3nc12 | 0 | 0 | 0 | 0 | 27.5 | 0 | 18.2
CN(C)CCNC(=O)c1ccc(COc2ccc(Cl)cc2Cl)cc1 | 0 | 0 | 0 | 0 | 27 | 0 | 0
Cn1c(-c2ccc(N)cc2)nc2ccccc21 | 0 | 0 | 0 | 0 | 0 | - | -
O=C(O)c1cccc(N2C(=O)C=CC2=O)c1 | 0 | - | - | 0 | 37.1 | 43.8 | 104.2
CC(/C=C\c1ccccc1)=C/C(=O)O | 0 | 0 | 0 | 0 | 0 | - | -
COc1cccc(-c2oc3c(c2C(=O)OCCN2CCCCC2)C(O)CCC3)c1 (stereo not drawn) | 0 | - | - | 0 | 0 | - | -
Cc1ccc(/C=C2/NC(=O)N(Cc3ccc(Br)cc3)C2=O)o1 | 0 | 0 | 0 | 0 | 54.9 | 63.2 | 93.0
CC(=O)c1ccc(OCc2cn(CC(=O)c3ccc(O)cc3)nn2)cc1 | 0 | 0 | - | 0 | 23 | 0 | 24
COc1ccc(C(=O)N(Cc2ccccc2)c2cccc(C)c2)c(OC)c1OC | 0 | 0 | 0 | 0 | 0 | - | -
COC(=O)c1ccccc1NC(=O)CCS(=O)(=O)c1ccc(Br)cc1 | 0 | 0 | - | 0 | 0 | - | -
Cc1ccc2cc(C#N)c(NCc3ccco3)nc2c1 | 0 | 0 | 0 | 0 | 24 | 46 | 61
COc1ccc(OC)c(NC(=O)CN2C(=O)CSc3ccc(S(=O)(=O)N4CCCC4)cc32)c1 | 0 | 0 | 0 | 0 | 54 | 0 | 0
CN(C)c1ccc(-c2[nH][nH]c(=O)c2NC(=O)c2ccc3ccccc3n2)cc1 | 0 | - | - | 0 | 54 | 0 | 48
CC(CNc1nc2ccc(Cl)cc2n2cnnc12)c1ccccc1 (stereo not drawn) | 0 | 0 | 0 | 0 | 0 | - | -
O=C(NCCCN1CCOCC1)c1ccc(CSc2ccc(Cl)cc2)cc1 | 0 | 0 | 0 | 0 | 27 | 0 | 0
CCOc1ccccc1NC(=O)CNC(=O)c1nn(-c2ccc(OC)c(OC)c2)c(=O)c2ccccc12 | 0 | 0 | 0 | 0 | 0 | - | -
Cc1ccc(C(OCC(O)CN2CCCCC2CO)c2ccccc2)cc1 (stereo not drawn) | 0 | 0 | 0 | 0 | 0 | - | -
O=C(NCc1ccco1)c1cc2nc(-c3cccs3)cc(C(F)(F)F)n2n1 | 0 | 0 | 0 | 0 | 23.2 | 0 | 16.3
COc1ccc(OC)c(NC(=O)CN2C(=O)NC3(CCCc4ccccc43)C2=O)c1 (stereo not drawn) | 0 | 0 | 0 | 0 | 0 | - | -
O=C(CCNC(=O)c1ccc(Br)cc1)NCc1ccco1 | 0 | 0 | 0 | 0 | 0 | - | -
COC(C[C@@H]1O[C@H]1C(=O)COCc1ccccc1)OC | 0 | 0 | - | 0 | 31.1 | 0 | 0
N#CC1C(=O)c2ccccc2C1c1ccccc1 (stereo not drawn) | 0 | 0 | - | 0 | 73 | 0 | 98
O=C(Cc1ccccc1)Nc1cccc(N2C(=O)C=CC2=O)c1 | 0 | 0 | 0 | 0 | 29.0 | 46.7 | 106.6
O=C(O)c1cc(C(=O)O)cc(-c2ccc(/C=c3/sc4nc5ccccc5n4c3=O)o2)c1 | - | 0 | - | - | - | - | -
